We go through four molecules from ChEMBL document CHEMBL1671623, “Identification and biochemical characterization of small-molecule inhibitors of west nile virus serine protease by a high-throughput screen” (Antimicrob Agents Chemother, 2008).

Calls of active or inactive are those of the source. The calls are words filed in the database; no cut-off is given here. Peptide text beside a SMILES is read from it. * marks the point of attachment. AMC = Cc1cc(=O)oc2cc(N*)ccc12; Boc = CC(C)(C)OC(=O)*

The test system of data set [1] is Vero. Briefly: (§1) Cytotoxicity against African green monkey Vero cells after 24 hrs by Cell Titer-Glo assay. Conditions: chlorocebus sabaeus, vero, 24 h. In kind it is cell-based. The gist of the method: (§2)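 Vero cells seeded at 5,000 cells/well and grown 24 h at 37°C, 5% CO2. Compound added in triplicate in DMEM with 10% FBS and incubated a further 24 h. Viability read by CellTiter-Glo luminescence. Cytotoxicity expressed relative to no-compound wells; CC50 taken from the dose curve; two independent experiments.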
Background: In ATP-based viability assays light output follows the ATP content of the culture.

The nature of data set [2]: Inhibition of West Nile virus EG101 NS2BH/NS3 serine protease after 15 mins using Boc-Gly-Lys-Arg-AMC substrate by spectrofluorometry. The gist of the method:
(§3)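 His-tagged NS2BH/NS3 complex expressed in E. coli and purified by Talon affinity and Sephadex G-75. 67 nM protease preincubated 15 min at room temperature with 50 µM inhibitor in 200 mM Tris-HCl pH 9.5, 6 mM NaCl, 30% glycerol. Substrate added at 100 µM final (Boc-GKR-AMC for WNV, Boc-GRR-AMC for DENV2) for 15 min. AMC fluorescence read at ex 390/em 465 nm. Activity expressed as percent of no-inhibitor control; triplicate.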

Data set [3] in a line: Inhibition of Dengue virus 2 New Guinea C NS2BH/NS3 serine protease after 15 mins by spectrofluorometer in presence of Boc-Gly-Arg-Arg-AMC. The arrangement: species or system dengue virus type 2. The gist of the method: as §3
Data set [4] deals with West Nile virus. Briefly: Inhibition of West Nile virus EG101 NS2BH/NS3 serine protease after 15 mins using Z-Val-Lys-Arg-MNA substrate assessed as increase in apparent Km/apparent Vmax ratio of substrate by Sigma plot. In short, it runs like this:
(§4)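 Steady-state kinetics with purified NS2BH/NS3 protease. Enzyme preincubated 15 min at room temperature with inhibitor at 0, 1.5, 2.5, 5 or 10 µM. Substrate then added at eight concentrations (10–400 µM) for 15 min. AMC or MNA fluorescence converted to rate via a standard curve. Kmapp/Vmaxapp and 1/Vmaxapp plotted against inhibitor concentration; Ki from kinetic fitting; repeated three times.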

Data set [5] has as its target Coagulation factor X (Homo sapiens) (UniProt P00742). Briefly: Inhibition of protease activity of factor 10a using Boc-Ile-Glu-Gly-Arg-AMC substrate. In short, it runs like this:
(§5)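 Trypsin (67 nM) or factor Xa (25 nM) preincubated 15 min at room temperature with 50 µM inhibitor in 200 mM Tris-HCl pH 9.5, 6 mM NaCl, 30% glycerol. Substrate added at 100 µM for 15 min: Z-Gly-Pro-Arg-pNA for trypsin, read by absorbance at 405 nm; Boc-Ile-Glu-Gly-Arg-AMC for factor Xa, read by fluorescence. Aprotinin as positive control; triplicate.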

In data set [6] the test system is West Nile virus. The data set is described as follows: Antiviral activity against West Nile virus EG101 infected in Vero cells assessed as inhibition of viral replication measured 24 hrs post infection by luciferase reporter gene assay. The format is functional, organism-based. In short, it runs like this:
(§6)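 Vero cells pretreated 30 min with twofold serial dilutions of inhibitor in MEM with 10% FBS and 1% penicillin-streptomycin. Then infected with WNV reporter virus particles carrying a Renilla luciferase subgenomic replicon (approx. 1 x 10^4 RVPs, MOI 0.5 to 1.0). Lysates assayed for luciferase. EC50 from variable-slope sigmoidal nonlinear regression; triplicate.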
(In general: Reporter assays use an easily measured gene product as a stand-in for the process of interest.)

A short description of data set [7]: as §1. The format is cell-based. Conditions: chlorocebus sabaeus, Vero cells. In short, it runs like this: as §2
The nature of data set [8]: Selectivity index, ratio of CC50 for African green monkey Vero cells to EC50 for West Nile virus EG101. The format is toxicity, cell-based. Conditions: read-out: Selectivity Index.
In data set [9] the test system is West Nile virus. The data set is described as follows: Inhibition of West Nile virus EG101 NS2BH/NS3 serine protease after 15 mins using Boc-Gly-Lys-Arg-AMC substrate assessed as increase in apparent Km/apparent Vmax ratio of substrate by Sigma plot. In short, it runs like this: as §4
The subject of data set [10] is West Nile virus. The data set is described as follows: Antiviral activity against West Nile virus EG101 infected in Vero cells assessed as inhibition of viral replication measured 48 hrs post infection by luciferase reporter gene assay. The format is functional, organism-based. In short, it runs like this: as §6
A short description of data set [11]: Inhibition of protease activity of trypsin using Z-Gly-Pro-Arg-pNA substrate. In short, it runs like this: as §5
The subject of data set [12] is West Nile virus. The data set is described as follows: Antiviral activity against West Nile virus EG101 infected in Vero cells assessed as inhibition of viral replication measured 72 hrs post infection by luciferase reporter gene assay. In kind it is functional, organism-based. The gist of the method: as §6

Coagulation factor X (Homo sapiens), sequence (P00742 41-179 limits assumed): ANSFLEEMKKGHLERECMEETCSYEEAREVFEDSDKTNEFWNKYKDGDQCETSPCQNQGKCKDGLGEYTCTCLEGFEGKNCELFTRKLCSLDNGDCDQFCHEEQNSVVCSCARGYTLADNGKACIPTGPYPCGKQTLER
Coagulation factor X (Homo sapiens), sequence (P00742 235-488 limits assumed): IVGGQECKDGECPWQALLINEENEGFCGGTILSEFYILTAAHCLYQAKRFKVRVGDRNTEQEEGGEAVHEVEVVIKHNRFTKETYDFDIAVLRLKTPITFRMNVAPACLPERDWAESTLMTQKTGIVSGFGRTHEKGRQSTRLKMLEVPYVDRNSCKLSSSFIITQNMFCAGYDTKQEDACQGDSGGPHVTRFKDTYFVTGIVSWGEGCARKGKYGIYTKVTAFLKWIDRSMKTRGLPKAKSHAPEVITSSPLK

Regarding `COc1cccc(C(NC(=O)c2ccccc2)c2ccc3cccnc3c2O)c1` (configuration not stated), the Activity entry in [1] is on record as “Toxic”. In addition, the inhibition constant (Ki) (as a rule, a dissociation constant, usually derived from enzyme kinetics or from competition with a known ligand) turned out to be 3.2 µM in data set [2] and 28.6 µM in data set [3].
`Cc1cc(=O)oc2cc(NC(=O)[C@H](CCCNC(=N)N)NC(=O)[C@H](CCCCN)NC(=O)CNC(=O)OC(C)(C)C)ccc12` (Boc-Gly-Lys-Arg-{AMC}): in data set [4], the Km – broadly, the concentration of substrate that gives half-maximal velocity – is 737 µM.
On to `CCn1c(SCC(=O)c2ccccc2)nc2ccccc2c1=O`, for which the Ki in [2] came to 37.3 µM; in data set [3], 17 µM.
In the case of `Oc1ccccc1C(Nc1nccs1)c1ccc2cccnc2c1O` (configuration not stated), the inhibition entry in data set [5] and in data set [11] was “inactive” in each case. In addition, the inhibition result in data set [6], in data set [4], in data set [9] and in data set [12] was “Active” throughout. Half-maximal cytotoxicity in data set [7] (CC50 at 24 h) was put at 140 µM. Also, in [8], the selectivity ratio is 100. For the same molecule, the concentration giving a half-maximal response (EC50) – broadly, the concentration at which the effect is half-maximal – in [10] is 1.4 µM. Also, the inhibition constant (Ki) in data set [2] was 3.4 µM; in data set [3] it was 30.2 µM.
